The record followed here is ChEMBL document CHEMBL3124836, “Pyrano-isoflavans from Glycyrrhiza uralensis with antibacterial activity against Streptococcus mutans and Porphyromonas gingivalis” (2014).

Converted amounts (≈) assume the structure as drawn. Some results are limits rather than exact numbers.

What all share (format): functional
Assay [1] concerns Streptococcus mutans. The experiment in a line: Antibacterial activity against Streptococcus mutans ATCC 35668 after 24 hrs by microbroth dilution assay. The conditions noted are these: ATCC 35668, 24 h. Summed up: (§1)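 EtOH stocks tested as a 2-fold series (200–0.78 μg/mL) mixed with an equal volume of overnight culture diluted to OD660 0.2. Medium was THB plus hemin 10 μg/mL and vitamin K 10 μg/mL. P. gingivalis was run anaerobically (N2/H2/CO2 80/10/10) and S. mutans aerobically. After 24 h at 37 °C growth was read visually; MIC was the lowest concentration without growth. Three independent experiments.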
On the technique in general: Dilution methods test growth across graded concentrations, often in twofold steps.

Assay [2] relates to Porphyromonas gingivalis. Description: Bactericidal activity against Porphyromonas gingivalis ATCC 33277 after 3 days. The note with it: ATCC 33277, 72 h. In outline: (§2)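 From microbroth wells without visible growth after 24 h, aliquots were spread on THB agar and incubated 3 days at 37 °C. MBC was the lowest concentration giving no colony formation. Three independent experiments.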

Assay [3] deals with Porphyromonas gingivalis. Description: Antibacterial activity against Porphyromonas gingivalis ATCC 33277 after 24 hrs by microbroth dilution assay. The note with it: ATCC 33277, 24 h. In outline: as §1
In assay [4] the test system is Streptococcus mutans. Description: Bactericidal activity against Streptococcus mutans ATCC 35668 after 3 days. The note with it: ATCC 35668, 72 h. In outline: as §2

Turning to `COc1c(CC=C(C)C)c(O)cc2c1C[C@H](C1=CC(=O)C(O)=C(CC=C(C)C)C1=O)CO2`, the MIC – broadly, the least concentration at which growth counts as inhibited – was over 200 µg/mL against Streptococcus mutans [1] and 25 µg/mL (≈ 57 µM) against Porphyromonas gingivalis [3]. Further, the MBC (commonly the smallest concentration meeting the test's criterion for killing) against Porphyromonas gingivalis [2] was 25 µg/mL (≈ 57 µM); with Streptococcus mutans [4], over 200 µg/mL.

Turning to `COc1c(CC=C(C)C)c(O)cc2c1C[C@H](c1ccc(O)c3c1OC(C)(C)C=C3)CO2`, the MIC in the assay on Streptococcus mutans [1] and in the assay with Porphyromonas gingivalis [3] was 6.25 µg/mL (≈ 14.8 µM) each time. For the same compound, the minimum bactericidal concentration (MBC) against Porphyromonas gingivalis [2] and with Streptococcus mutans [4] was 6.25 µg/mL (≈ 14.8 µM) each time.

Regarding `COc1c2c(cc3c1C[C@H](c1ccc(O)c(CC=C(C)C)c1O)CO3)OC(C)(C)C=C2`, the MIC in the assay on Streptococcus mutans [1] stood at 25 µg/mL (≈ 59.2 µM); with Porphyromonas gingivalis [3], 6.25 µg/mL (≈ 14.8 µM). In addition, the MBC with Porphyromonas gingivalis [2] was 6.25 µg/mL (≈ 14.8 µM); against Streptococcus mutans [4], over 200 µg/mL.

For the compound `COc1c(CC=C(C)C)c(O)cc2c1C[C@H](c1ccc3c(c1O)C=CC(C)(C)O3)CO2`, the MIC against Streptococcus mutans [1] and in the assay on Porphyromonas gingivalis [3] was 12.5 µg/mL (≈ 29.6 µM) throughout. Besides, the minimal bactericidal concentration (MBC) in the assay on Porphyromonas gingivalis [2] and in the assay on Streptococcus mutans [4] was 12.5 µg/mL (≈ 29.6 µM) each time.

With `COc1c(CC=C(C)C)c(O)cc2c1[C@@H]1Oc3c(ccc(O)c3CC=C(C)C)[C@@H]1CO2`, the MIC stood at 200 µg/mL (≈ 473 µM) against Streptococcus mutans [1] and 50 µg/mL (≈ 118 µM) against Porphyromonas gingivalis [3]. Moreover, the MBC with Porphyromonas gingivalis [2] was 50 µg/mL (≈ 118 µM); against Streptococcus mutans [4], over 200 µg/mL.

In the case of `COc1cc2occ(-c3ccc(O)cc3)c(=O)c2c(O)c1CC=C(C)C` [GANCAONIN G], the MIC with Streptococcus mutans [1] was over 200 µg/mL; against Porphyromonas gingivalis [3], 200 µg/mL (≈ 568 µM). Moreover, the MBC against Porphyromonas gingivalis [2] is 200 µg/mL (≈ 568 µM); in the assay with Streptococcus mutans [4] it was over 200 µg/mL.

`COc1c2c(cc3oc(=O)c4c5ccc(O)cc5oc4c13)OC(C)(C)CC2` [ISOGLYCYROL]: the MIC was over 200 µg/mL in the assay on Streptococcus mutans [1] and 200 µg/mL (≈ 546 µM) in the assay with Porphyromonas gingivalis [3]. In addition, the MBC was 200 µg/mL (≈ 546 µM) against Porphyromonas gingivalis [2] and over 200 µg/mL in the assay with Streptococcus mutans [4].

Consider `COc1c(CC=C(C)C)c(O)cc2c1C[C@H](c1ccc(O)c(CC=C(C)C)c1O)CO2` [LICORICIDIN], for which the MIC against Streptococcus mutans [1] stood at 12.5 µg/mL (≈ 29.4 µM); against Porphyromonas gingivalis [3], 3.12 µg/mL (≈ 7.36 µM). Further, the MBC in the assay with Porphyromonas gingivalis [2] turned out to be 3.12 µg/mL (≈ 7.36 µM); against Streptococcus mutans [4] it was 25 µg/mL (≈ 58.9 µM).

`CC1(C)S[C@@H]2[C@H](NC(=O)Cc3ccccc3)C(=O)N2[C@H]1C(=O)O` [PENICILLIN G] registered an MIC in the assay on Streptococcus mutans [1] of 0.05 µg/mL (≈ 0.15 µM). Also, the minimum bactericidal concentration (MBC) against Streptococcus mutans [4] is 1.56 µg/mL (≈ 4.67 µM).

Compound `CN(C)[C@@H]1C(O)=C(C(N)=O)C(=O)[C@@]2(O)C(O)=C3C(=O)c4c(O)cccc4[C@@](C)(O)[C@H]3C[C@@H]12` [TETRACYCLINE] came in with an MBC in the assay on Porphyromonas gingivalis [2] of 12.5 µg/mL (≈ 28.1 µM). In the assay on Porphyromonas gingivalis [3], this compound displayed a minimal inhibitory concentration (MIC) of 1.56 µg/mL (≈ 3.51 µM).
